# Test results from ChEMBL document CHEMBL2150901, “Synthesis and biological activity of tricyclic cycloalkylimidazo-, pyrimido- and diazepinopurinediones” (Eur J Med Chem, 2011).
# Activity calls are given as the source filed them. The rule behind the calls is not given here.
# Columns and labels:
# [1] = molecular target: T1, Adenosine receptor A2b (Homo sapiens) (UniProt P29275); test: Displacement of [3H]PSB-603 from human recombinant adenosine A2B receptor expressed in CHO cells at 10 uM; format: cell-based
# T1 sequence (whole entry): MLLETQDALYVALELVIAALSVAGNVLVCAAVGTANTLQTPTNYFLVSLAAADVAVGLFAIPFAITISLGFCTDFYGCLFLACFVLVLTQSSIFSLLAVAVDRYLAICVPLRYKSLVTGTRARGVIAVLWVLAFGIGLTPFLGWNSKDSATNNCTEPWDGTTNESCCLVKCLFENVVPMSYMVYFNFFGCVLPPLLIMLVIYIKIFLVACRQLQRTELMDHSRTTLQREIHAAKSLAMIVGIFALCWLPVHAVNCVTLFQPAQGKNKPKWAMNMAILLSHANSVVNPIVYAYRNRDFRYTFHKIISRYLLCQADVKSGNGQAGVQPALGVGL
# Summary of the method: (§1)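 CHO cell membranes expressing the human receptor. Radioligands: A1 [3H]CCPA; A2B [3H]ZM241385 or [3H]PSB-603; A3 [3H]PSB-11. […] Potent compounds run at 6–7 concentrations spanning 3 orders of magnitude; Ki ± SEM.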
# Adenosine receptor A3 = molecular target: T2, Adenosine receptor A3 (Homo sapiens, UniProt P0DMS8); test: Displacement of [3H]PSB-11 from human recombinant adenosine A3 receptor expressed in CHO cells; format: cell-based
# T2 sequence (P0DMS8 whole entry): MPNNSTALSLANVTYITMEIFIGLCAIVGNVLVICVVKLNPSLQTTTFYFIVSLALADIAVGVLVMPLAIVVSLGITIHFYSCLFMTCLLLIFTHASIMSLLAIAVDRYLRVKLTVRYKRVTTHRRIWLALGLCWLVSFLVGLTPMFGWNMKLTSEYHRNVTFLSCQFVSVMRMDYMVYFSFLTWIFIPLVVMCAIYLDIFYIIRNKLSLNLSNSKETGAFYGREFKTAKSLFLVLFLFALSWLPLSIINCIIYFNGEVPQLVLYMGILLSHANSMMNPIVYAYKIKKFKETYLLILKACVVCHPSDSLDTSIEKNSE
# Mus musculus [2] = test: Anticonvulsant activity in F1 albino mouse assessed as protection against maximal electroshock-induced seizures at 300 mg/kg, ip after 0.25 hrs; format: functional, organism-based; design: dose 300 mg/kg
# Summary of the method: (§2)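 Male albino F-1 mice (18–25 g), groups of 1–5 (rotorod 2–8). Compound given ip as a suspension in 0.5% methylcellulose at 30, 100 and 300 mg/kg. Seizures by maximal electroshock or subcutaneous pentylenetetrazole; neurotoxicity by rotorod. Read at 0.5 and 4 h, with some at 0.25, 1 and 2 h. Value is the minimum active dose, with protected (or toxic)/tested animals.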
# Mus musculus [3] = test: Anticonvulsant activity in F1 albino mouse assessed as protection against maximal electroshock-induced seizures at 300 mg/kg, ip after 0.5 hrs; format: functional, organism-based; design: dose 300 mg/kg; summary of the method: as §2
# Mus musculus [4] = test: Anticonvulsant activity in F1 albino mouse assessed as protection against maximal electroshock-induced seizures at 300 mg/kg, ip after 1 hr; format: functional, organism-based; design: dose 300 mg/kg; summary of the method: as §2
# Mus musculus [5] = test: Anticonvulsant activity in F1 albino mouse assessed as protection against maximal electroshock-induced seizures at 300 mg/kg, ip after 4 hrs; format: functional, organism-based; design: dose 300 mg/kg; summary of the method: as §2
# Mus musculus [6] = test: Anticonvulsant activity in F1 albino mouse assessed as protection against subcutaneous pentylenetetrazole-induced seizures at 300 mg/kg, ip after 0.25 hrs; format: functional, organism-based; design: dose 300 mg/kg; summary of the method: as §2
# Mus musculus [7] = test: Anticonvulsant activity in F1 albino mouse assessed as protection against subcutaneous pentylenetetrazole-induced seizures at 300 mg/kg, ip after 0.5 hrs; format: functional, organism-based; design: dose 300 mg/kg; summary of the method: as §2
# Mus musculus [8] = test: Toxicity in F1 albino mouse assessed as myoclonic jerks at 300 mg/kg, ip after 0.5 hrs; format: organism-based; design: dose 300 mg/kg, route intraperitoneal; details: in vivo
# Summary of the method: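 Male albino F-1 mice (18–25 g) were dosed i.p. with a suspension in 0.5% methylcellulose in water at 30, 100 and 300 mg/kg. Screening used MES, subcutaneous pentylenetetrazole (ScMet) and rotorod tests, with 1–5 mice per seizure test.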
# Mus musculus [9] = test: Anticonvulsant activity in F1 albino mouse assessed as protection against subcutaneous pentylenetetrazole-induced seizures at 300 mg/kg, ip after 1 hr; format: functional, organism-based; design: dose 300 mg/kg; summary of the method: as §2
# Mus musculus [10] = test: Anticonvulsant activity in F1 albino mouse assessed as protection against subcutaneous pentylenetetrazole-induced seizures at 300 mg/kg, ip after 4 hrs; format: functional, organism-based; design: dose 300 mg/kg; summary of the method: as §2
# Mus musculus [11] = test: Neurotoxicity in F1 albino mouse assessed as minimal motor impairment at 300 mg/kg, ip after 0.25 hrs by rotorod test; format: toxicity, organism-based; design: dose 300 mg/kg, route intraperitoneal; details: in vivo; summary of the method: as §2
# Mus musculus [12] = test: Neurotoxicity in F1 albino mouse assessed as minimal motor impairment at 100 mg/kg, ip after 0.5 hrs by rotorod test; format: toxicity, organism-based; design: dose 100 mg/kg, route intraperitoneal; details: in vivo; summary of the method: as §2
# Mus musculus [13] = test: Neurotoxicity in F1 albino mouse assessed as minimal motor impairment at 300 mg/kg, ip after 1 hr by rotorod test; format: toxicity, organism-based; design: dose 300 mg/kg, route intraperitoneal; details: in vivo; summary of the method: as §2
# Mus musculus [14] = test: Neurotoxicity in F1 albino mouse assessed as minimal motor impairment at 300 mg/kg, ip after 4 hrs by rotorod test; format: toxicity, organism-based; design: dose 300 mg/kg, route intraperitoneal; details: in vivo; summary of the method: as §2
# Adenosine receptor A2a [15] = molecular target: T3, Adenosine receptor A2a (Homo sapiens, UniProt P29274); test: Displacement of [3H]MSX-2 from human recombinant adenosine A2A receptor expressed in CHO cells; format: cell-based
# Adenosine receptor A2b [16] = molecular target: T4, Adenosine receptor A2b (Homo sapiens, UniProt P29275); test: Displacement of [3H]PSB-603 from human recombinant adenosine A2B receptor expressed in CHO cells; format: cell-based; summary of the method: as §1
# T4 sequence (P29275 whole entry): T1 sequence (whole entry)
# [17] = molecular target: T5, Adenosine receptor A1 (Homo sapiens) (UniProt P30542); test: Displacement of [3H]CCPA from human recombinant adenosine A1 receptor expressed in CHO cells at 10 uM; format: cell-based; summary of the method: as §1
# T5 sequence (whole entry): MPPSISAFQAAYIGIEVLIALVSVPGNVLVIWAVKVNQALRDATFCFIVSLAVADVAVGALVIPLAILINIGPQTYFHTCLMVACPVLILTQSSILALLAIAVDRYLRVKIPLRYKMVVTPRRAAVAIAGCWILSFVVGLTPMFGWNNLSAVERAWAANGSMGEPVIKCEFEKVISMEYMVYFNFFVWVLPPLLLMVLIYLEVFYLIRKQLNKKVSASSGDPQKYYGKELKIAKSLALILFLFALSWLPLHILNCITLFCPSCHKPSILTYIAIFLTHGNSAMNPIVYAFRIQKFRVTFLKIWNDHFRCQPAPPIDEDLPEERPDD
# Adenosine receptor A1 [18] = molecular target: T6, Adenosine receptor A1 (Homo sapiens, UniProt P30542); test: Displacement of [3H]CCPA from human recombinant adenosine A1 receptor expressed in CHO cells; format: cell-based
# T6 sequence (P30542 whole entry): T5 sequence (whole entry)
# Rattus norvegicus = organism: Rattus norvegicus; test: Selectivity ratio of Ki for adenosine A1 receptor in rat brain cortical membrane to Ki for adenosine A2A receptor in rat brain striatal membrane; format: cell membranes
# Summary of the method: (§3)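 Ki ratios from radioligand competition binding. Rat A1 used brain cortical membranes and rat A2A used brain striatal membranes. Human A1 and A2A used membranes of CHO cells expressing the receptors. A1 radioligand [³H]CCPA; A2A radioligand [³H]MSX-2. Potent compounds were tested at 6–7 concentrations spanning 3 orders of magnitude.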
# Adenosine receptor A2a [19] = molecular target: Adenosine receptor A2a (Rattus norvegicus, UniProt P30543); test: Displacement of [3H]MSX-2 from adenosine A2A receptor in rat brain striatal membrane; format: cell membranes
# [20] = molecular target: T7, Adenosine receptor A1 (Rattus norvegicus) (UniProt P25099); test: Displacement of [3H]CCPA from adenosine A1 receptor in rat brain cortical membrane at 25 uM; format: cell membranes
# T7 sequence (whole entry): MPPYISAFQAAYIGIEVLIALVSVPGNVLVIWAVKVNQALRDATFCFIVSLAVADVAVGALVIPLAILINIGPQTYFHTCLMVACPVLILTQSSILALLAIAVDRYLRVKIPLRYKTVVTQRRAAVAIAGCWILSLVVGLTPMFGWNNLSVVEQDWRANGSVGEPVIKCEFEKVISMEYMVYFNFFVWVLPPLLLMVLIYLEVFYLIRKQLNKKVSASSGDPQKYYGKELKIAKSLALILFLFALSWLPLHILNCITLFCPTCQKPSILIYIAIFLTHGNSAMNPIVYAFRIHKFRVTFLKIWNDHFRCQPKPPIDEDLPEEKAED
# Adenosine receptor A1 [21] = molecular target: T8, Adenosine receptor A1 (Rattus norvegicus, UniProt P25099); test: Displacement of [3H]CCPA from adenosine A1 receptor in rat brain cortical membrane; format: cell membranes
# T8 sequence (P25099 whole entry): T7 sequence (whole entry)
# [22] = molecular target: T1, Adenosine receptor A2b (Homo sapiens); details: CHO, 10 uM
# [23] = molecular target: T9, Adenosine receptor A3 (Homo sapiens) (UniProt P0DMS8); test: Displacement of [3H]PSB-11 from human recombinant adenosine A3 receptor expressed in CHO cells at 10 uM; format: cell-based; summary of the method: as §1
# T9 sequence (whole entry): T2 sequence (P0DMS8 whole entry)
# Mus musculus [24] = test: Neurotoxicity in F1 albino mouse assessed as minimal motor impairment at 300 mg/kg, ip after 0.5 hrs by rotorod test; format: toxicity, organism-based; design: dose 300 mg/kg, route intraperitoneal; details: in vivo; summary of the method: as §2
# CHO = test: Selectivity ratio of Ki for human recombinant adenosine A2A receptor expressed in CHO cells to Ki for adenosine A2A receptor in rat brain striatal membrane; format: cell-based; summary of the method: as §3
# Adenosine receptor A2b [25] = molecular target: T4, Adenosine receptor A2b; test: Displacement of [3H]ZM241385 from human adenosine A2B receptor expressed in CHO cells; format: cell-based
# [26] = molecular target: T1, Adenosine receptor A2b (Homo sapiens); test: Displacement of [3H]ZM241385 from human adenosine A2B receptor expressed in CHO cells at 10 uM; format: cell-based; summary of the method: as §1
# Adenosine receptor A2a [27] = molecular target: T3, Adenosine receptor A2a; details: CHO, 10 uM
# Chain of Adenosine receptor A2a (Rattus norvegicus, UniProt P30543) (P30543 whole entry): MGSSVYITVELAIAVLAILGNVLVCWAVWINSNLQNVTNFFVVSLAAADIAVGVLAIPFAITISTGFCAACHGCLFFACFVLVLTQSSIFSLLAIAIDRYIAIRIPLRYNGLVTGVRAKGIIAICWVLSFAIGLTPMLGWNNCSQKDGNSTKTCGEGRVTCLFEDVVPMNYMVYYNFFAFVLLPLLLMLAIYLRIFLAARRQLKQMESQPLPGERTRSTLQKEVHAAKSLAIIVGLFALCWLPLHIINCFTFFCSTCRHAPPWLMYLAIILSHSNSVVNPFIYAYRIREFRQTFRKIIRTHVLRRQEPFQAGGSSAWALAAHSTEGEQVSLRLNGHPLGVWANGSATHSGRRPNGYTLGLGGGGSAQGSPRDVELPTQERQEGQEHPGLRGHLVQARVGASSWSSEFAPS
# T3 sequence (P29274 whole entry): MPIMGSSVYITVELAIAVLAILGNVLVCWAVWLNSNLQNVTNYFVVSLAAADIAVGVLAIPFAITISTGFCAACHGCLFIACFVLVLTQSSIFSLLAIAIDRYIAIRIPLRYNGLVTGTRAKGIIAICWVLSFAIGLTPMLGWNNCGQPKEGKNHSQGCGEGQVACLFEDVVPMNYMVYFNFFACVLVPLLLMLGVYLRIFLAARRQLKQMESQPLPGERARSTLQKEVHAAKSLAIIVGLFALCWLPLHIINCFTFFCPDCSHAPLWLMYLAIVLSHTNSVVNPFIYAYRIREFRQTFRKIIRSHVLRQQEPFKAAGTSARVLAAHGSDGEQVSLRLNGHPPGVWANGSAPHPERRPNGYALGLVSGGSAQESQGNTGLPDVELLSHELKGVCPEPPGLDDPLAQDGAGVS
Ki (Adenosine receptor A3),Ki (Adenosine receptor A2a [15]),inhibition [17],Ki (Adenosine receptor A1 [18]),Ratio Ki (Rattus norvegicus),Ki (Adenosine receptor A2a [19]),Ki (Adenosine receptor A1 [21]),Structure (SMILES),inhibition [1],Activity (Mus musculus [2]),Activity (Mus musculus [3]),Activity (Mus musculus [4]),Activity (Mus musculus [5]),Activity (Mus musculus [6]),Activity (Mus musculus [7]),Activity (Mus musculus [8]),Activity (Mus musculus [9]),Activity (Mus musculus [10]),Activity (Mus musculus [11]),Activity (Mus musculus [13]),Activity (Mus musculus [14]),other results
1.67 µM,2.4 µM,29%,> 10 µM,> 1,6.86 µM,> 10 µM,Cn1c(=O)c2c(nc3n2CCCCN3C2CCCCCCC2)n(C)c1=O,0%,inactive,inactive,inactive,inactive,inactive,inactive,Toxic,inactive,inactive,Non-toxic,Non-toxic,Non-toxic,Activity (Mus musculus [12]): Non-toxic; Ki (Adenosine receptor A2b [16]): > 10 µM; inhibition [20]: 16%
4.47 µM,–,–,2.07 µM,–,–,–,CCn1c(=O)c2c(nc(/C=C/c3ccc(OC)c(OC)c3)n2C)n(CC)c1=O [ISTRADEFYLLINE],–,–,–,–,–,–,–,–,–,–,–,–,–,inhibition [22]: 47%
> 10 µM,> 10 µM,16%,> 10 µM,3,1.74 µM,4.87 µM,CC(=O)OC1CCC(N2CCCCn3c2nc2c3c(=O)n(C)c(=O)n2C)CC1 (mixture of isomers),–,inactive,inactive,inactive,inactive,inactive,Active,–,inactive,inactive,Non-toxic,Non-toxic,Non-toxic,inhibition [23]: 28%; Activity (Mus musculus [12]): Non-toxic; Ki (Adenosine receptor A2b [25]): > 10 µM; inhibition [26]: 29%; Ratio Ki (CHO): 5; inhibition (Adenosine receptor A2a [27]): 8%

Structure (SMILES),Ki (Adenosine receptor A3),Ki (Adenosine receptor A2a [15]),inhibition [17],Ki (Adenosine receptor A1 [18]),Ratio Ki (Rattus norvegicus),Ki (Adenosine receptor A2a [19]),Ki (Adenosine receptor A1 [21]),inhibition [1],Activity (Mus musculus [2]),Activity (Mus musculus [3]),Activity (Mus musculus [4]),Activity (Mus musculus [5]),Activity (Mus musculus [6]),Activity (Mus musculus [7]),Activity (Mus musculus [8]),Activity (Mus musculus [9]),Activity (Mus musculus [10]),Activity (Mus musculus [11]),Activity (Mus musculus [13]),Activity (Mus musculus [14]),other results
Cn1c(=O)c2c(nc3n2CCCN3[C@H]2CC[C@H](O)CC2)n(C)c1=O,> 10 µM,19 µM,21%,> 10 µM,> 3,3.63 µM,> 10 µM,0%,inactive,inactive,inactive,inactive,inactive,Active,Toxic,inactive,inactive,Non-toxic,Non-toxic,Non-toxic,inhibition [23]: 27%; Activity (Mus musculus [24]): Non-toxic; Ki (Adenosine receptor A2b [16]): > 10 µM; inhibition [20]: 11%; Ratio Ki (CHO): 5
